Source: ChEMBL document CHEMBL1154461, “6-Substituted 2-oxo-2H-1-benzopyran-3-carboxylic acid derivatives in a new approach of the treatment of cancer cell invasion and metastasis” (2008)

How the values were obtained:
HT-1080 [1] = assay: Antiinvasive activity in human HT1080 cells assessed as number of cells migrated at 1 uM after 48 hrs by Boyden chamber invasion assay
HT-1080 [2] = assay: Antiinvasive activity in human HT1080 cells assessed as number of cells migrated at 0.1 uM after 24 hrs by Boyden chamber invasion assay; assay type: functional; conditions: in the assay text read “after 48 hrs” for “after 24 hrs”
Summary of the method: (§1)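 HT 1080 cells, harvested at 70–80% confluence, were seeded at 6×10⁴ cells per filter in serum-free DMEM with BSA. Transwell filters were coated with human placental type IV collagen. Chambers were incubated 48 h at 37 °C, with media renewed at 24 h. Lower-surface cells were fixed, Giemsa-stained and counted by light microscopy. Results are % of untreated control migration, mean ± s.d., n=3.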

HT-1080 [3] = assay: Antiinvasive activity in human HT1080 cells assessed as number of cells migrated at 10 uM after 24 hrs by Boyden chamber invasion assay; assay type: functional; conditions: in the assay text read “after 48 hrs” for “after 24 hrs”
Summary of the method: as §1

HT-1080 [4] = assay: Antiinvasive activity in human HT1080 cells assessed as number of cells migrated at 10 uM after 48 hrs by Boyden chamber invasion assay
HT-1080 [5] = assay: Antiinvasive activity in human HT1080 cells assessed as number of cells migrated at 0.1 uM after 48 hrs by Boyden chamber invasion assay

SMILES | Cells migrated (HT-1080 [1]) [%] | Activity (HT-1080 [2]) [%] | Activity (HT-1080 [3]) [%] | Activity (HT-1080 [4]) [%] | Activity (HT-1080 [5]) [%]
Cl.NCc1ccc2oc(=O)c(C(=O)Oc3cccc(I)c3)cc2c1 | 25.34 |  |  |  | 
CC(=O)OCc1ccc2oc(=O)c(C(=O)Oc3cccc(Cl)c3)cc2c1 | 49.11 | 95.2 | 6.17 |  | 
CC(=O)NCc1ccc2oc(=O)c(C(=O)Oc3ccccc3)cc2c1 | 63.45 |  |  |  | 
O=C(Oc1ccccc1)c1cc2cc([N+](=O)[O-])ccc2oc1=O | 76.68 |  |  |  | 
CC(=O)OCc1ccc2oc(=O)c(C(=O)N(C)c3ccccc3Cl)cc2c1 | 62.78 |  |  |  | 
CCCCCC(=O)OCc1ccc2oc(=O)c(C(=O)Oc3cccc(Br)c3)cc2c1 | 59.32 | 94.25 | 33.94 |  | 
Cl.NCc1ccc2oc(=O)c(C(=O)Oc3cccc(Br)c3)cc2c1 | 79.25 | 88.26 | 63.58 |  | 
CC(=O)NCc1ccc2oc(=O)c(C(=O)Oc3cccc(Cl)c3)cc2c1 | 36.58 |  |  |  | 
O=C(Oc1cccc(F)c1)c1cc2cc([N+](=O)[O-])ccc2oc1=O | 53.56 |  |  |  | 
Cc1ccc2oc(=O)c(C(=O)Oc3cccc(Cl)c3)cc2c1 | 52.49 | 81.5 | 27.62 |  | 
CCCC(=O)OCc1ccc2oc(=O)c(C(=O)Oc3cccc(Br)c3)cc2c1 | 50.47 | 88.55 |  | 24.67 | 
CC(=O)OCc1ccc2oc(=O)c(C(=O)Oc3cccc(Br)c3)cc2c1 | 21.81 | 39.47 | 11.77 |  | 
CCC(=O)OCc1ccc2oc(=O)c(C(=O)Oc3cccc(Br)c3)cc2c1 | 40.23 | 84.36 | 21.32 |  | 
CC(=O)NCc1ccc2oc(=O)c(C(=O)Oc3cccc(F)c3)cc2c1 | 65.58 |  |  |  | 
CC(=O)NCc1ccc2oc(=O)c(C(=O)Oc3cccc(I)c3)cc2c1 | 23.47 |  |  |  | 
O=C(Oc1cccc(Br)c1)c1cc2cc([N+](=O)[O-])ccc2oc1=O | 35.22 |  |  |  | 
CC(=O)OCc1ccc2oc(=O)c(C(=O)N(C)c3ccc(Cl)cc3)cc2c1 | 98.56 |  |  |  | 
CC(=O)NCc1ccc2oc(=O)c(C(=O)Oc3cccc(Br)c3)cc2c1 | 36.94 | 34.38 | 27.14 |  | 

SMILES | Cells migrated (HT-1080 [1]) [%] | Activity (HT-1080 [2]) [%] | Activity (HT-1080 [3]) [%] | Activity (HT-1080 [4]) [%] | Activity (HT-1080 [5]) [%]
O=C(Oc1cccc(Cl)c1)c1cc2cc(CCl)ccc2oc1=O | 79.76 | 98.35 | 67 |  | 
CC(C)CC(C(=O)N(C)C(Cc1ccccc1)C(=O)O)C(CSc1ccccc1)C(=O)NO (configuration not stated) | 38.45 |  |  |  | 
Cl.NCc1ccc2oc(=O)c(C(=O)Oc3cccc(Cl)c3)cc2c1 | 86.56 |  |  |  | 
CC(C)(C)C(=O)OCc1ccc2oc(=O)c(C(=O)Oc3cccc(Br)c3)cc2c1 | 48.21 |  | 23.64 |  | 65.24
CC(=O)OCc1ccc2oc(=O)c(C(=O)Sc3ccccc3)cc2c1 | 83.45 | 89.45 | 73.84 |  | 
O=C1NC(=O)C(c2ccc(-c3ccccc3)cc2)(N2CCN(c3ccc([N+](=O)[O-])cc3)CC2)C(=O)N1 | 41.6 |  |  |  | 
CC(C)C(=O)OCc1ccc2oc(=O)c(C(=O)Oc3cccc(Br)c3)cc2c1 | 37.8 | 54.36 | 21.07 |  | 
CC(=O)OCc1ccc2oc(=O)c(C(=O)Nc3cccc(Cl)c3)cc2c1 | 66.85 | 79.55 | 42.75 |  | 
Cl.NCc1ccc2oc(=O)c(C(=O)Oc3ccccc3)cc2c1 | 85.53 |  |  |  | 
O=C(Oc1cccc(Cl)c1)c1cc2ccccc2oc1=O | 45.5 | 52.4 | 35.65 |  | 
CCCCCCC(=O)OCc1ccc2oc(=O)c(C(=O)Oc3cccc(Br)c3)cc2c1 | 55.56 | 89.36 | 35.96 |  | 
O=C(Oc1cccc(Cl)c1)c1cc2cc([N+](=O)[O-])ccc2oc1=O | 65.78 |  |  |  | 
CC(=O)OCc1ccc2oc(=O)c(C(=O)N(C)c3cccc(Cl)c3)cc2c1 | 82.56 |  |  |  | 
CC(=O)OCc1ccc2oc(=O)c(C(=O)Sc3cccc(Br)c3)cc2c1 | 70.86 | 79.58 | 67.84 |  | 
CC(=O)OCc1ccc2oc(=O)c(C(=O)Sc3cccc(Cl)c3)cc2c1 | 65.84 | 76.54 | 61.86 |  | 
Cl.NCc1ccc2oc(=O)c(C(=O)Oc3cccc(F)c3)cc2c1 | 45.25 |  |  |  | 
CCCCC(=O)OCc1ccc2oc(=O)c(C(=O)Oc3cccc(Br)c3)cc2c1 | 63.25 | 92.36 | 32.26 |  | 
O=C(Oc1cccc(I)c1)c1cc2cc([N+](=O)[O-])ccc2oc1=O | 63.58 |  |  |  | 
